The source of these data is ChEMBL document CHEMBL3232980, “Studies on the antiproliferative effects of tropolone derivatives in Jurkat T-lymphocyte cells” (2014).

Each structure is given as a SMILES string. The source made the active and inactive calls. The calls are words filed in the database; no cut-off is given here.

Test [1] relates to Jurkat. Briefly: Increase in p21 protein expression in human Jurkat cells at 10 to 50 uM after 24 hrs by FACS flow cytometric analysis. It is filed as functional, cell-based. An outline of the steps: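 Jurkat cells (~1 × 10^6, log phase) treated 24 h at 10 or 50 µM; no-inhibitor controls. Fixed in 4% PFA for 20 min, held overnight at 4°C in 5% BSA/PBS, permeabilized with 0.5% Triton X-100, blocked with 10% goat serum. Stained with anti-p21 (1:100) and FITC secondary (1:1000). Read-out was geometric mean fluorescence intensity by flow cytometry.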

For test [2], the system named is Jurkat. Nature of the test: Increase in p21 mRNA level in human Jurkat cells at 10 to 50 uM after 24 hrs by quantitative RT-PCR analysis. It is filed as functional, cell-based. The gist of the method:
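Roughly 5 × 10^6 Jurkat cells treated 24 h at 10 and 50 µM; untreated cells served as controls. RNA extracted with Trizol, and 2 µg reverse-transcribed. p21 and beta-actin quantified by TaqMan real-time PCR, run in triplicate.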

The test system of test [3] is Jurkat. Briefly: Cell cycle arrest in human Jurkat cells assessed as accumulation at G0/G1-phase at 10 uM after 12 hrs by propidium iodide staining-based flow cytometric analysis (reference value: 4.16%). It is filed as functional. (In general: Flow cytometry measures light scatter and fluorescence of single cells or particles in a stream.)
Test [4] concerns Jurkat. Nature of the test: Cell cycle arrest in human Jurkat cells assessed as accumulation at G1-phase at 10 uM after 12 hrs by propidium iodide staining-based flow cytometric analysis (reference value: 65%). Type of test: functional.
Test [5] concerns Jurkat. Nature of the test: Cell cycle arrest in human Jurkat cells assessed as accumulation at S-phase at 10 uM after 12 hrs by propidium iodide staining-based flow cytometric analysis (reference value: 19.5%). It is filed as functional.
The subject of test [6] is Jurkat. Briefly: Cell cycle arrest in human Jurkat cells assessed as accumulation at G2/M-phase at 10 uM after 12 hrs by propidium iodide staining-based flow cytometric analysis (reference value: 10%). Type of test: functional.
Test [7] has as its system Jurkat. Nature of the test: Cell cycle arrest in human Jurkat cells assessed as accumulation at G0/G1-phase at 10 uM after 24 hrs by propidium iodide staining-based flow cytometric analysis (reference value: 2.39%). Type of test: functional.
Test [8] has as its system Jurkat. Nature of the test: Cell cycle arrest in human Jurkat cells assessed as accumulation at G1-phase at 10 uM after 24 hrs by propidium iodide staining-based flow cytometric analysis (reference value: 60.90%). It is filed as functional.
Test [9] concerns Jurkat. Briefly: Cell cycle arrest in human Jurkat cells assessed as accumulation at S-phase at 10 uM after 24 hrs by propidium iodide staining-based flow cytometric analysis (reference value: 20.90%). It is filed as functional.
Test [10] concerns Jurkat. Briefly: Cell cycle arrest in human Jurkat cells assessed as accumulation at G2/M-phase at 10 uM after 24 hrs by propidium iodide staining-based flow cytometric analysis (reference value: 14.30%). Type of test: functional.
Test [11] has as its system Jurkat. Nature of the test: Cell cycle arrest in human Jurkat cells assessed as accumulation at G0/G1-phase at 10 uM after 36 hrs by propidium iodide staining-based flow cytometric analysis (reference value: 1.80%). It is filed as functional.
In test [12] the test system is Jurkat. Nature of the test: Cell cycle arrest in human Jurkat cells assessed as accumulation at G1-phase at 10 uM after 36 hrs by propidium iodide staining-based flow cytometric analysis (reference value: 59.10%). Type of test: functional.
For test [13], the system named is Jurkat. Nature of the test: Cell cycle arrest in human Jurkat cells assessed as accumulation at S-phase at 10 uM after 36 hrs by propidium iodide staining-based flow cytometric analysis (reference value: 23%). Type of test: functional.
In test [14] the test system is Jurkat. Briefly: Cell cycle arrest in human Jurkat cells assessed as accumulation at G2/M-phase at 10 uM after 36 hrs by propidium iodide staining-based flow cytometric analysis (reference value: 14.20%). It is filed as functional.
For test [15], the system named is Jurkat. Briefly: Induction of apoptosis in human Jurkat cells assessed as viable cells at 10 uM after 24 hrs by annexin V-FITC/propidium iodide staining-based FACS flow cytometric analysis (reference value: 99.3%). Type of test: functional. The settings on record: read-out: Activity. The gist of the method: (§1)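 About 1 × 10^6 log-phase Jurkat cells treated in 6-well plates; untreated controls. Cells washed in cold PBS and resuspended in annexin-binding buffer (10 mM HEPES, 140 mM NaCl, 2.5 mM CaCl2, pH 7.4). Stained with FITC-annexin V plus propidium iodide, then gated by flow cytometry: live (AnnV−/PI−), early apoptotic (AnnV+/PI−), late apoptotic/necrotic (AnnV+/PI+).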

Test [16] deals with Jurkat. Briefly: Induction of apoptosis in human Jurkat cells assessed as early apoptotic cells at 10 uM after 24 hrs by annexin V-FITC/propidium iodide staining-based FACS flow cytometric analysis (reference value: 0.32%). Type of test: functional. An outline of the steps: as §1
In test [17] the test system is Jurkat. Briefly: Induction of apoptosis in human Jurkat cells assessed as late apoptotic cells at 10 uM after 24 hrs by annexin V-FITC/propidium iodide staining-based FACS flow cytometric analysis (reference value: 0.0401%). Type of test: functional. The gist of the method:
as §1

Test [18] deals with Jurkat. Briefly: Induction of apoptosis in human Jurkat cells assessed as cell death at 10 uM after 24 hrs by annexin V-FITC/propidium iodide staining-based FACS flow cytometric analysis (reference value: 0.348%). It is filed as functional. An outline of the steps: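 ~1×10^6 log-phase Jurkat cells (RPMI 1640, 10% FBS, pen/strep, L-glutamine) treated in 6-well plates; untreated wells as controls. Cells washed in cold PBS and resuspended in annexin-binding buffer (10 mM HEPES, 140 mM NaCl, 2.5 mM CaCl2, pH 7.4). Stained with fluorescein-annexin V plus PI and read by flow cytometry. Gates: live A−/PI−, early apoptotic A+/PI−, late apoptotic/necrotic A+/PI+.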

The test system of test [19] is Jurkat. Nature of the test: Induction of apoptosis in human Jurkat cells assessed as caspase 3/7 activation at 10 uM after 6 hrs by luminescence assay (reference value: 59,417 +/- 10002.74 no unit). Type of test: functional.
Test [20] deals with Jurkat. Nature of the test: Induction of apoptosis in human Jurkat cells assessed as caspase 3/7 activation at 10 uM after 12 hrs by luminescence assay (reference value: 69,935 +/- 7003.63 no unit). It is filed as functional.
The test system of test [21] is Jurkat. Nature of the test: Induction of apoptosis in human Jurkat cells assessed as caspase 3/7 activation at 10 uM after 24 hrs by luminescence assay (reference value: 136,627 +/- 31846.96 no unit). It is filed as functional.
The subject of test [22] is Jurkat. Nature of the test: Induction of apoptosis in human Jurkat cells assessed as caspase 3/7 activation at 10 uM after 48 hrs by luminescence assay (reference value: 109,510 +/- 4710.453 no unit). Type of test: functional.
Test [23] concerns Jurkat. Nature of the test: Induction of apoptosis in human Jurkat cells assessed as caspase 8 responsive cells level at 10 uM after 24 hrs by FACS flow cytometric analysis (reference value: 0.32%). It is filed as functional.
The target in test [24] is T1, Histone deacetylase (Homo sapiens) (UniProt Q13547+O15379+Q9UBN7+Q92769+Q9UQL6+Q8WUI4+Q9BY41+Q96DB2+P56524+Q9UKV0+Q969S8). The settings on record: Jurkat, at 10 µM.
The target in test [25] is T1, Histone deacetylase (Homo sapiens). Conditions: Jurkat.
Test [26] shares this target. Conditions: Jurkat. This is another data set of the same source.

Consider `O=c1c(O)ccccc1-c1ccccc1`, for which the result in the test with Jurkat [1] was Active. Besides, the outcome in the test with Jurkat [2] was inactive. For the same molecule, the Activity was found to be 22.3% in the test on Jurkat [3]; 64.3% with Jurkat [4]; 11.1% in the test on Jurkat [5]; 1.39% with Jurkat [6]; 13.9% with Jurkat [7]; 70.2% in the test with Jurkat [8]. Moreover, the Activity is reported as 13.3% with Jurkat [9]; 1.81% in the test with Jurkat [10]; 18.5% with Jurkat [11]; 64.2% with Jurkat [12]; 13.3% in the test with Jurkat [13]; 2.97% in the test with Jurkat [14]. The Activity is recorded as 0.434% in the test on Jurkat [16], 0.158% with Jurkat [17], 0.513% in the test on Jurkat [18] and 0.43% with Jurkat [23]. In addition, the viability at 10 µM in the test with Jurkat [15] was 98.9%. In addition, the RLU with Jurkat [19] turned out to be 88661; with Jurkat [20] it was 97513; in the test with Jurkat [21], 76948; in the test on Jurkat [22], 105357. Further, the inhibition result in test [24] is “inactive”. The Flu intensity in test [25] was determined as 13.7; in [26], 24.6.
In the case of `O=C(CCCCCCC(=O)Nc1ccccc1)NO` [VORINOSTAT], the Activity in the test on Jurkat [3] was 20.4%; with Jurkat [4], 25.9%; in the test on Jurkat [5], 31.6%; with Jurkat [6], 19.7%; in the test on Jurkat [7], 48.9%; in the test on Jurkat [8], 7.46%. Further, the Activity in the test on Jurkat [9] was found to be 19.9%; with Jurkat [10], 12.3%; with Jurkat [11] it was 60.8%; with Jurkat [12], 6.9%; in the test on Jurkat [13], 15.6%; in the test with Jurkat [14], 14.9%. In addition, the Activity was found to be 35.9% in the test with Jurkat [16], 0.412% with Jurkat [17], 1.03% in the test on Jurkat [18] and 35.9% with Jurkat [23]. For the same molecule, the viability at 10 µM in the test on Jurkat [15] came to 62.6%. Besides, the RLU in the test with Jurkat [19] is 53518; with Jurkat [20], 157988; in the test on Jurkat [21], 125484; in the test on Jurkat [22], 95463.
With `O=c1cc(-c2ccccc2)cccc1O`, the Activity in the test on Jurkat [3] amounted to 16.3%; in the test on Jurkat [4], 71.5%; in the test on Jurkat [5], 10.2%; in the test on Jurkat [6], 1.25%; in the test with Jurkat [7] it was 13.9%; in the test on Jurkat [8], 66.5%. For the same molecule, the Activity in the test with Jurkat [9] is reported as 15.8%; in the test on Jurkat [10], 2.58%; in the test with Jurkat [11] it was 13.4%; in the test on Jurkat [12] it was 65.9%; in the test on Jurkat [13], 14.6%; in the test on Jurkat [14] it was 4.35%. Moreover, the Activity in the test with Jurkat [16] stood at 0.4%; in the test on Jurkat [17], 0.0285%; in the test with Jurkat [18] it was 0.186%; in the test with Jurkat [23] it was 0.4%. For the same molecule, in the test with Jurkat [15], the viability at 10 µM was found to be 99.4%. For the same molecule, the RLU in the test with Jurkat [19] is 73949; in the test with Jurkat [20], 110650; with Jurkat [21], 80438; in the test on Jurkat [22], 71048. The inhibition entry in test [24] was “inactive”. The Flu intensity in test [25] stood at 2.12; in test [26] it was 24.
